Measured values as given in ChEMBL document CHEMBL1123557, “N-substituted 1,2,3,4,4a,5,6,10b-octahydrobenzo[f]quinolines and 3-phenylpiperidines: effects on central dopamine and sigma receptors” (J Med Chem, 1987).
Calls of active or inactive are those of the source. No cut-off for these calls is given here.

Tests used:
[1] = molecular target: Sigma non-opioid intracellular receptor 1 (Rattus norvegicus, UniProt Q9R0C9); assay: In vitro for binding affinity against sigma receptor using [3H](+)-3-PPP as radioligand
Procedure, shortened: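 Whole rat brain membranes (male Sprague-Dawley) in 50 mM Tris-HCl pH 8.0. Nonspecific binding defined with 1 μM haloperidol. Rapid filtration onto PEI-treated glass fiber filters, scintillation counting. IC50 from iterative curve fitting.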

Rattus norvegicus [2] = assay: post-synaptic dopaminergic effect was assessed by the increase in locomotor activity at 30 min time interval by 1.06 umol/kg dosage administration; type: functional
[3] = molecular target: D(2) dopamine receptor (Rattus norvegicus) (UniProt P61169); assay: Tested in vivo for binding affinity against Dopamine receptor D2 using nonradiolabeled 5,6-di-n-Pr-ADTN; type: organism-based; design: concentration or dose not given beside the values
[4] = test system: Dopamine D2 receptor (Rattus norvegicus); assay: Effective dose required for DOPA accumulation (presynaptic dopaminergic effect) in rat
D(2) dopamine receptor [5] = molecular target: T1, D(2) dopamine receptor (Rattus norvegicus, UniProt P61169); assay: Binding affinity against Dopamine receptor D2 using [3H]spiperone as radioligand
Procedure, shortened: (§1)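 Rat striatal membranes (male Sprague-Dawley, 150–250 g), washed three times in 50 mM Tris-HCl pH 7.7. 0.2–0.4 nM [3H]spiperone with 100 mM NaCl and 3 mM MgCl2, about 2 mg tissue, 15 min at 37 °C. Nonspecific binding defined with 1 μM haloperidol. Bound ligand collected by filtration onto PEI-treated glass fiber filters and counted by scintillation. Competition curves fitted iteratively.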

Rattus norvegicus [6] = assay: post-synaptic dopaminergic effect was assessed by the increase in locomotor activity at 30 min time interval by 265 umol/kg dosage administration; type: functional
Rattus norvegicus [7] = assay: post-synaptic dopaminergic effect was assessed by the increase in locomotor activity at 30 min time interval by 25 umol/kg dosage administration; type: functional
Rattus norvegicus [8] = species on record: Rattus norvegicus; assay: Effective dose required for DOPA accumulation (presynaptic dopaminergic effect) in rat; I is inactive; type: functional, organism-based
Procedure, shortened: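 Male Sprague-Dawley rats (200–300 g); drug in saline given sc. DOPA measured by HPLC with electrochemical detection in each brain area. Dose-response curves used four to six dose levels per substance and area.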

Rattus norvegicus [9] = assay: post-synaptic dopaminergic effect was assessed by the increase in locomotor activity at 30 min time interval by 50 umol/kg dosage administration; type: functional
Rattus norvegicus [10] = assay: post-synaptic dopaminergic effect was assessed by the increase in locomotor activity at 30 min time interval by 100 umol/kg dosage administration; type: functional
Rattus norvegicus [11] = assay: post-synaptic dopaminergic effect was assessed by the increase in locomotor activity at 30 min time interval by 3.1 umol/kg dosage administration; type: functional
D(2) dopamine receptor [12] = molecular target: T1, D(2) dopamine receptor; assay: Compound was tested in vitro for binding affinity against Dopamine receptor D2 using [3H]-spiperone as radioligand; procedure, shortened: as §1
Rattus norvegicus [13] = assay: post-synaptic dopaminergic effect was assessed by the increase in locomotor activity at 30 min time interval by 53 umol/kg dosage administration; type: functional
Rattus norvegicus [14] = assay: post-synaptic dopaminergic effect was assessed by the increase in locomotor activity at 30 min time interval by 106 umol/kg dosage administration; type: functional
D(2) dopamine receptor [15] = molecular target: T1, D(2) dopamine receptor; assay: Compound was tested in vivo for binding affinity against D2 receptor using nonradiolabeled 5,6-di-n-Pr-ADTN; type: organism-based
Rattus norvegicus [16] = assay: post-synaptic dopaminergic effect was assessed by the increase in locomotor activity at 30 min time interval by 13 umol/kg dosage administration; type: functional
Rattus norvegicus [17] = assay: post-synaptic dopaminergic effect was assessed by the increase in locomotor activity at 30 min time interval by 10.6 umol/kg dosage administration; type: functional
Rattus norvegicus [18] = assay: post-synaptic dopaminergic effect was assessed by the increase in locomotor activity at 30 min time interval by 14 umol/kg dosage administration; type: functional
Rattus norvegicus [19] = assay: post-synaptic dopaminergic effect was assessed by the increase in locomotor activity at 30 min time interval by 213 umol/kg dosage administration; type: functional

Sequence of Sigma non-opioid intracellular receptor 1 (Q9R0C9 whole entry): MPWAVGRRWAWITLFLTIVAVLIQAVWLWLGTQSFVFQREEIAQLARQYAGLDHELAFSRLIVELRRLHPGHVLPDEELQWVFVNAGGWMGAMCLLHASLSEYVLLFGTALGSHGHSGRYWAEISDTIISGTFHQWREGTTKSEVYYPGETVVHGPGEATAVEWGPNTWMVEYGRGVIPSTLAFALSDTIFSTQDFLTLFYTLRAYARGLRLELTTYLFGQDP
Sequence of D(2) dopamine receptor (Rattus norvegicus) (P61169 whole entry): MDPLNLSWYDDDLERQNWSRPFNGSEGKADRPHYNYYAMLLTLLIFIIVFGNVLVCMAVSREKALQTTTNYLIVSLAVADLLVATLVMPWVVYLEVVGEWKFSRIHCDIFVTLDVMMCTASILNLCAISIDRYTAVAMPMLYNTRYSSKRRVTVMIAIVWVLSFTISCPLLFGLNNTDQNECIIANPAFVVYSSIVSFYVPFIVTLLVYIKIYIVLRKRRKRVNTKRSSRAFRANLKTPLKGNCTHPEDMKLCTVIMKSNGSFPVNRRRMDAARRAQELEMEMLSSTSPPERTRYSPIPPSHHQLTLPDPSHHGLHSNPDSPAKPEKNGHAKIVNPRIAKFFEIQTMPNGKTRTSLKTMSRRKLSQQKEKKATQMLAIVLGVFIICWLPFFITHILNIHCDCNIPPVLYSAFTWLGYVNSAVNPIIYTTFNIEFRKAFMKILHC
T1 sequence (P61169 whole entry): as above

| SMILES | IC50 [1] [nM] | IC50 (D(2) dopamine receptor [5]) [nM] | other results |
| --- | --- | --- | --- |
| CCN1CCCC2c3cc(O)ccc3CCC21 (racemic) | 70 | 110 | Accumulated counts (Rattus norvegicus [2]): 47; Control [3]: 57%; ED50 [4]: 0.017 µmol/kg |
| Oc1cccc([C@H]2CCCNC2)c1 | 4570 | 435 | Accumulated counts (Rattus norvegicus [6]): 47 |
| Oc1ccc2c(c1)C1CCCN(CCc3ccccc3)C1CC2 (racemic) | 27 | 990 | Accumulated counts (Rattus norvegicus [7]): 72; ED50 (Rattus norvegicus [8]): inactive |
| COc1ccc2c(c1)C1CCCN(Cc3ccccc3)C1CC2 (racemic) | – | 5520 | Accumulated counts (Rattus norvegicus [9]): 21; ED50 (Rattus norvegicus [8]): inactive |
| CN1CCCC(c2cccc(O)c2)C1 (stereo not given) | 1910 | 1950 | Accumulated counts (Rattus norvegicus [10]): 36 |
| CCCN1CCC[C@H]2c3cccc(O)c3CC[C@@H]21 | 438 | 34 | Accumulated counts (Rattus norvegicus [11]): 78 |
| CCCCN1CCCC2c3cc(O)ccc3CCC21 (racemic; 33) | 35 | – | IC50 (D(2) dopamine receptor [12]): 10400 nM |
| CCCN1CCCC2c3ccc(O)cc3CCC21 (racemic; 17) | 10 | 730 | – |
| Oc1ccc2c(c1)C1CCCN(Cc3ccccc3)C1CC2 (racemic) | 11 | 3440 | Accumulated counts (Rattus norvegicus [9]): 78; ED50 (Rattus norvegicus [8]): inactive |
| CCCN1CCCC2c3cc(O)ccc3CCC21 (stereo in doubt; form 2) [listing 1 of 2 here] | – | – | ED50 [4]: 0.004 µmol/kg |
| CCCN1CCCC2c3cc(O)ccc3CCC21 (racemic; 21) [listing 1 of 2 here] | – | – | Control [3]: 68%; ED50 [4]: 0.008 µmol/kg |
| Oc1cccc2c1CC[C@H]1NCCC[C@H]21 | 2370 | 1550 | – |
| CCCCN1CCC[C@@H](c2cccc(O)c2)C1 | 31 | 275 | Accumulated counts (Rattus norvegicus [13]): 63; Control [3]: 43% |
| Oc1cccc2c1CCC1NCCCC21 (racemic) | 14900 | 7500 | Accumulated counts (Rattus norvegicus [14]): 10; ED50 (Rattus norvegicus [8]): inactive |
| CCCCN1CCCC2c3cc(O)ccc3CCC21 (racemic; 23) [listing 1 of 2 here] | – | – | ED50 (Rattus norvegicus [8]): inactive |
| Oc1cccc2c1CCC1C2CCCN1CCc1ccccc1 (racemic) | 65 | 6 | Accumulated counts (Rattus norvegicus [7]): 143; Control [3]: 67%; ED50 [4]: 0.043 µmol/kg |
| CCCN1CCCC2c3cccc(O)c3CCC21 (racemic) | – | – | IC50 (D(2) dopamine receptor [15]): 63 nM; Accumulated counts (Rattus norvegicus [11]): 163 |
| CCCN1CCC[C@H]2c3cccc(O)c3CC[C@H]21 | 197 | > 100000 | ED50 (Rattus norvegicus [8]): inactive |
| CCCN1CCC[C@H](c2cccc(O)c2)C1 | – | – | Control [3]: 84%; Accumulated counts (Rattus norvegicus [16]): 78 |
| CCCCN1CCCC2c3cccc(O)c3CCC21 (racemic) | 23 | 38 | Control [3]: 57%; ED50 [4]: 0.08 µmol/kg; Accumulated counts (Rattus norvegicus [11]): 196 |
| Oc1ccc2c(c1)C1CCCNC1CC2 (racemic; 31) [listing 1 of 2 here] | – | – | ED50 (Rattus norvegicus [8]): inactive |
| Oc1ccc2c(c1)C1CCCNC1CC2 (racemic; 31) [listing 2 of 2 here] | 11600 | 30400 | – |
| CCCCN1CCCC2c3cc(OC)ccc3CCC21 (racemic) | 5 | 3840 | Accumulated counts (Rattus norvegicus [9]): 135; ED50 (Rattus norvegicus [8]): inactive |
| CCCN1CCCC2c3c(O)cccc3CCC21 (racemic) | 1930 | 61800 | ED50 (Rattus norvegicus [8]): inactive |

| SMILES | IC50 [1] [nM] | IC50 (D(2) dopamine receptor [5]) [nM] | other results |
| --- | --- | --- | --- |
| CCCN1CCCC2c3cc(O)ccc3CCC21 (stereo in doubt; form 1) [listing 1 of 2 here] | 520 | – | Accumulated counts (Rattus norvegicus [17]): 28 |
| CCCCN1CCC[C@H](c2cccc(O)c2)C1 | 9 | 2670 | Accumulated counts (Rattus norvegicus [18]): 180; Control [3]: 74% |
| CC(C)N1CCC[C@H](c2cccc(O)c2)C1 | 247 | 12100 | Accumulated counts (Rattus norvegicus [13]): 49 |
| CCN1CCCC2c3cccc(O)c3CCC21 (racemic) | 236 | 102 | Control [3]: 54%; Accumulated counts (Rattus norvegicus [11]): 19 |
| CCCN1CCCC2c3cc(O)ccc3CCC21 (racemic; 32) [listing 1 of 2 here] | 66 | 6700 | – |
| CCCN1CCCC2c3ccc(O)cc3CCC21 (racemic; 30) [listing 1 of 2 here] | – | – | ED50 (Rattus norvegicus [8]): inactive |
| CCCN1CCCC2c3cc(O)ccc3CCC21 (racemic; 21) [listing 2 of 2 here] | 19 | 101 | Accumulated counts (Rattus norvegicus [2]): 188 |
| Oc1cccc([C@H]2CCCN(CCc3ccccc3)C2)c1 | 8 | 1240 | Accumulated counts (Rattus norvegicus [18]): 26 |
| CCCN1CCC[C@@H]2c3cccc(O)c3CC[C@@H]21 | 48 | 160 | Accumulated counts (Rattus norvegicus [11]): 59 |
| Oc1cccc2c1CC[C@@H]1NCCC[C@@H]21 | 3610 | 92 | – |
| CCCN1CCCC2c3ccc(O)cc3CCC21 (racemic; 30) [listing 2 of 2 here] | 40 | 13000 | – |
| CCCN1CCCC2c3cc(O)ccc3CCC21 (racemic; 32) [listing 2 of 2 here] | – | – | ED50 (Rattus norvegicus [8]): inactive |
| CCCN1CCCC(c2ccc(O)cc2)C1 (stereo not given) | 276 | 13000 | ED50 (Rattus norvegicus [8]): inactive |
| CCCN1CCC[C@@H]2c3cccc(O)c3CC[C@@H]21 (racemic) [listing 1 of 2 here] | 416 | 2100 | – |
| Oc1ccc2c(c1)C1CCCNC1CC2 (racemic; 18) [listing 1 of 2 here] | – | – | Control [3]: 90% |
| CN1CCCC2c3cc(O)ccc3CCC21 (racemic) | 221 | 265 | Accumulated counts (Rattus norvegicus [14]): 60; Control [3]: 57%; ED50 [4]: 0.4 µmol/kg |
| CCCN1CCCC2c3cc(O)ccc3CCC21 (stereo in doubt; form 2) [listing 2 of 2 here] | 21 | 25 | Accumulated counts (Rattus norvegicus [2]): 155 |
| CN1CCCC2c3cccc(O)c3CCC21 (racemic) | 610 | 114 | Accumulated counts (Rattus norvegicus [10]): 40; Control [3]: 33% |
| CCCN1CCC[C@@H](c2cccc(O)c2)C1 [PRECLAMOL] | – | – | Accumulated counts (Rattus norvegicus [19]): 12; Control [3]: 33% |
| CCCCN1CCCC2c3cc(O)ccc3CCC21 (racemic; 23) [listing 2 of 2 here] | 10 | 2990 | Accumulated counts (Rattus norvegicus [9]): 75 |
| Oc1ccc2c(c1)C1CCCNC1CC2 (racemic; 18) [listing 2 of 2 here] | 1940 | 895 | Accumulated counts (Rattus norvegicus [14]): 10 |
| CCCN1CCCC2c3cc(O)ccc3CCC21 (stereo in doubt; form 1) [listing 2 of 2 here] | – | – | ED50 [4]: 0.25 µmol/kg |
| COc1ccc2c(c1)C1CCCN(CCc3ccccc3)C1CC2 (racemic) | 14 | 435 | – |
| CCCN1CCC[C@@H]2c3cccc(O)c3CC[C@@H]21 (racemic) [listing 2 of 2 here] | – | – | ED50 (Rattus norvegicus [8]): inactive |
